This is an account of results in PMC12744306 (Probiotics and antimicrobial proteins, 2024).

Values after ≈ are worked out from the molar mass of the structure shown. Read-outs that look alike come from different tables or passages of the source. Positions of bridges follow the written chain, without caps; N, C: chain ends. Non-standard residues stand in square brackets, D forms with d. Residues, ends and D or L forms follow the SMILES beside them. No end group written: not given here. *: point of attachment. X1 = CC[C@H](C)CCCCC(=O)*; Dab = NCC[C@H](N)C(=O)O Some results are limits rather than exact numbers.

Data set [1] deals with S. aureus USA300. Format: cell-based.
For a further data set, the system named is S. epidermidis 1457. The data set is classed as cell-based.
Another data set has as its system E. coli E423-17. The data set is classed as cell-based.
The next data set concerns A. baumannii B28-16. The data set is classed as cell-based.
Data set [2] concerns S. aureus USA300. Format: cell-based. The conditions noted are these: for MIC in the presence of 150 mM NaCl: S. aureus; for activity against S. aureus USA300 under all these conditions: pH 6.2/8.1, 150 mM NaCl, human serum.
A further data set relates to human red blood cells. Kind of data set: Hemolytic assay. Format: cell-based. The conditions noted are these: 2% hRBC, 37°C, 1 h; for hemolysis: relative to 1% Triton X-100.
A further data set deals with Human liver HepG2 cells. The data set is classed as cell-based.
The subject of another data set is bacteria. As to conditions: cited from earlier work.
In data set [3] the test system is P. aeruginosa E411-17. Format: cell-based.
A further data set has as its system E. coli. The conditions noted are these: cited from earlier work.
Data set [4] relates to P. aeruginosa E411-17. Kind of data set: Killing kinetics. The data set is classed as cell-based. The conditions noted are these: 4 × MIC, ~10^5 CFU/mL in MHB, 37°C, CFU count.
The test system of data set [5] is P. aeruginosa E411-17. Kind of data set: Effects of pH, salts and serum on peptide activity. The data set is classed as cell-based. As to conditions: different pH, salt and serum conditions.
The subject of data set [6] is Human keratinocytes (HaCaT). Kind of data set: Cytotoxicity assay. Format: cell-based. As to conditions: 24 h, MTS.
The next data set has as its system MRSA USA300. The experiment in a line: Killing kinetics. Format: cell-based, S. aureus. The conditions noted are these: 4 × MIC, ~10^5 CFU/mL in MHB, 37°C, CFU count. The procedure, abridged:
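MRSA USA300 was grown in MHB to OD600 ~0.3, then diluted to OD600 0.001 (~10⁵ CFU/mL). 1 mL was incubated at 37°C with test compound or reference antibiotic at 4× MIC. At 15, 30, 60, 90 and 120 min, 50 μL was serially diluted in PBS and plated on mannitol salt agar. CFU were counted after overnight growth at 37°C.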

In a further data set the test system is K. pneumoniae E406-17. Format: cell-based. As to conditions: not shown.
Where [7] appears, read: Table 3, sequence reversal experiment.

As to LWGRFFRKWK-NH2 [LL-10+], the “minimal inhibitory concentration (MIC), S. aureus USA 300” value with S. aureus USA300 [1] (setting [7]) came to 16 µM. Also, the “minimal inhibitory concentration (MIC), S. epidermidis 1457” value with S. epidermidis 1457 (setting [7]) amounted to 32 µM. The “minimal inhibitory concentration (MIC), E. coli E423-17” value with E. coli E423-17 (setting [7]) stood at 32 µM. Moreover, in the data set on A. baumannii B28-16, the “minimal inhibitory concentration (MIC), A. baumannii B28-16” value amounted to 64 µM. Besides, the “MIC in the presence of 150 mM NaCl” value in the data set with S. aureus USA300 [2] was above 32 µM. In addition, the “HC10 (10% hemolytic concentration)” value in the data set on human red blood cells is above 400 µM. Besides, the “toxicity to HepG2” value in the data set with Human liver HepG2 cells is “subtle effects”. Also, the “LC50, HepG2” value in the data set on Human liver HepG2 cells (24 h, MTS) is above 100 µM.

In the case of KRIVQRIK-NH2 [KR-8], the “antibacterial activity in the standard Mueller Hinton Broth (MHB)” value (“antibacterial activity” below) with bacteria is “not antibacterial”.

With RWWKKWWGK-NH2 [RK-9+], the “minimal inhibitory concentration (MIC), P. aeruginosa E411-17” value in the data set with P. aeruginosa E411-17 [3] (E411-17) amounted to 16 µM. Further, in the data set with E. coli E423-17 (E423-17), the “minimal inhibitory concentration (MIC), E. coli E423-17” value lay within 4 to 8 µM. Also, the “MIC in the presence of 150 mM NaCl” value with S. aureus USA300 [2] was 16 to 32 µM. In the data set with human red blood cells, the “HC10 (10% hemolytic concentration)” value is above 400 µM. Also, in the data set with Human liver HepG2 cells, the “toxicity to HepG2” value is “subtle effects”. Also, the “LC50, HepG2” value with Human liver HepG2 cells (24 h, MTS) was above 100 µM.

Consider RIKDFLRNLV-NH2 [RIK-10], for which the “activity against E. coli in standard MHB” value with E. coli is listed as “active”.

KRWWQWWK-NH2 [KR-8+]: the “minimal inhibitory concentration (MIC), S. epidermidis 1457” value with S. epidermidis 1457 (1457) turned out to be 16 µM. In addition, the “minimal inhibitory concentration (MIC), E. coli E423-17” value with E. coli E423-17 (E423-17) fell in the range of 4 to 8 µM. Moreover, the “minimal inhibitory concentration (MIC), A. baumannii B28-16” value in the data set with A. baumannii B28-16 amounted to 16 µM. Further, in the data set with S. aureus USA300 [2], the “MIC in the presence of 150 mM NaCl” value is 16 to 32 µM. Also, the “HC10 (10% hemolytic concentration)” value in the data set on human red blood cells amounted to 300 µM. In the data set with human red blood cells (at 400 μM), this compound gave a hemolysis of 18%. The “LC50, HepG2” value in the data set with Human liver HepG2 cells (24 h, MTS) turned out to be 12.5 µM.

For `CC[C@H](C)CCCCC(=O)N[C@@H](CCN)C(=O)N[C@H](C(=O)N[C@@H](CCN)C(=O)N[C@H]1CCNC(=O)[C@H]([C@@H](C)O)NC(=O)[C@H](CCN)NC(=O)[C@H](CCN)NC(=O)[C@H](CC(C)C)NC(=O)[C@@H](CC(C)C)NC(=O)[C@H](CCN)NC1=O)[C@@H](C)O` [Colistin, reference compound] (X1-[Dab]T[Dab][Dab][Dab][dL]L[Dab][Dab]T; lactam 4-C (inferred); N-terminus assumed), in the data set on P. aeruginosa E411-17 [4], the “time to eliminate P. aeruginosa” value worked out at 30 min. For the same compound, the “activity against S. aureus USA300 under all these conditions” value in the data set on S. aureus USA300 [2] was “inactive”. Also, the “activity against P. aeruginosa under all the conditions tested” value with P. aeruginosa E411-17 [5] was “retained pseudomonacidal activity”. In addition, the “lysis of human red blood cells” value in the data set with human red blood cells (at 400 μM, 545 nm) is reported as “did not lyse”. Further, the “toxicity to HaCaT” value in data set [6] (at 100 μM) is on record as “little toxicity”. Besides, the “toxicity to HepG2” value in the data set on Human liver HepG2 cells (24 h, MTS) is “subtle effects”.

With `CCCCCCCCCC(=O)N[C@@H](Cc1c[nH]c2ccccc12)C(=O)N[C@H](CC(N)=O)C(=O)N[C@@H](CC(=O)O)C(=O)N[C@@H]1C(=O)NCC(=O)N[C@@H](CCCN)C(=O)N[C@@H](CC(=O)O)C(=O)N[C@H](C)C(=O)N[C@@H](CC(=O)O)C(=O)NCC(=O)N[C@H](CO)C(=O)N[C@@H]([C@H](C)CC(=O)O)C(=O)N[C@@H](CC(=O)c2ccccc2N)C(=O)O[C@@H]1C` [Daptomycin, reference compound], the “minimal inhibitory concentration (MIC), S. aureus USA 300” value with S. aureus USA300 [1] (USA300) came out at 0.5 µM (≈ 0.81 µg/mL). Also, in the data set with S. epidermidis 1457 (1457), the “minimal inhibitory concentration (MIC), S. epidermidis 1457” value amounted to 0.5 µM (≈ 0.81 µg/mL). Also, the “time to kill MRSA USA300” value in the data set with MRSA USA300 is around 90 min. Besides, the “activity against S. aureus USA300 under all these conditions” value in the data set on S. aureus USA300 [2] was “remained potent”. Besides, the “activity against P. aeruginosa under all the conditions tested” value with P. aeruginosa E411-17 [5] is “did not display any activity”. The “toxicity to HepG2” value with Human liver HepG2 cells (24 h, MTS) was “subtle effects”.

Regarding RKSKEKIGK-NH2 [RK-9], the “antibacterial activity” value with bacteria is reported as “not antibacterial”.

As to LLGDFFRKSK-NH2 [LL-10], in the data set on bacteria, the “antibacterial activity” value is on record as “not antibacterial”.

Regarding RWKRFLRNWV-NH2 [RIK-10+], the “minimal inhibitory concentration (MIC), S. aureus USA 300” value in the data set with S. aureus USA300 [1] (setting [7]) came to 16 µM. Further, the “minimal inhibitory concentration (MIC), S. epidermidis 1457” value in the data set on S. epidermidis 1457 (1457) came to 64 µM. For the same compound, in the data set on P. aeruginosa E411-17 [3] (setting [7]), the “minimal inhibitory concentration (MIC), P. aeruginosa E411-17” value worked out at 4 µM. For the same compound, the “minimal inhibitory concentration (MIC), E. coli E423-17” value with E. coli E423-17 (E423-17) was found to be 4 µM. Besides, in the data set with A. baumannii B28-16, the “minimal inhibitory concentration (MIC), A. baumannii B28-16” value came to 8 µM. For the same compound, in the data set with K. pneumoniae E406-17, the “MIC, K. pneumoniae E406-17” value amounted to 32 µM. Besides, the “MIC in the presence of 150 mM NaCl” value in the data set on S. aureus USA300 [2] was above 32 µM. Further, in the data set with human red blood cells (at 400 μM), the hemolysis is recorded as 18%. In addition, the “50% lethal concentration (LC50), HaCaT” value in data set [6] came to 100 µM. In addition, in the data set on Human liver HepG2 cells (24 h, MTS), the “LC50, HepG2” value amounted to 100 µM.
